≈ marks a conversion by molar mass, not a printed value.
How the values were obtained:
Type in all cases: functional
Streptococcus pneumoniae [1] = assay: Antimicrobial activity against drug-resistant Streptococcus pneumoniae isolate 24 after 50 passages with moxifloxacin measured after 10 antibiotic-free subculture by multi-step resistance selection technique
Procedure, shortened: (§1)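 Mutants selected by daily broth passage in subinhibitory drug in cation-adjusted Mueller-Hinton broth with 5% lysed horse blood. Stability was tested by 10 daily passages on blood agar without antibiotic, then macrodilution MIC.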

Streptococcus pneumoniae [2] = assay: Antimicrobial activity against drug-resistant Streptococcus pneumoniae isolate 24 after 14 passages with Telithromycin measured after 10 antibiotic-free subculture by multi-step resistance selection technique; procedure, shortened: as §1
Streptococcus pneumoniae [3] = assay: Antimicrobial activity against drug-resistant Streptococcus pneumoniae isolate 24 by NCCLS M7-A7 method
Streptococcus pneumoniae [4] = assay: Antimicrobial activity against drug-resistant Streptococcus pneumoniae isolate 1635 after 49 passages with clarithromycin measured after 10 antibiotic-free subculture by multi-step resistance selection technique
Streptococcus pneumoniae [5] = assay: Antimicrobial activity against drug-resistant Streptococcus pneumoniae isolate 1635 after 14 passages with azithromycin measured after 10 antibiotic-free subculture by multi-step resistance selection technique; procedure, shortened: as §1
Streptococcus pneumoniae [6] = assay: Antimicrobial activity against drug-resistant Streptococcus pneumoniae isolate 1635 after 49 passages by multi-step resistance selection technique
Procedure, shortened: (§2)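 Daily serial passage in subinhibitory drug levels in 1 ml cation-adjusted Mueller-Hinton broth with 5% lysed horse blood; fresh broth for tigecycline. Each day, 10 μl were taken from the tube one to two dilutions below the MIC whose turbidity matched the growth control, and used to set the next MIC. […] MIC by macrodilution.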

Streptococcus pneumoniae [7] = assay: Antimicrobial activity against drug-resistant Streptococcus pneumoniae isolate 1635 by NCCLS M7-A7 method
Streptococcus pneumoniae [8] = assay: Antimicrobial activity against drug-resistant Streptococcus pneumoniae isolate 3243 after 20 passages with moxifloxacin measured after 10 antibiotic-free subculture by multi-step resistance selection technique; procedure, shortened: as §1
Streptococcus pneumoniae [9] = assay: Antimicrobial activity against drug-resistant Streptococcus pneumoniae isolate 3243 after 41 passages with clarithromycin measured after 10 antibiotic-free subculture by multi-step resistance selection technique
Streptococcus pneumoniae [10] = assay: Antimicrobial activity against drug-resistant Streptococcus pneumoniae isolate 3243 after 33 passages with azithromycin measured after 10 antibiotic-free subculture by multi-step resistance selection technique; procedure, shortened: as §1
Streptococcus pneumoniae [11] = assay: Antimicrobial activity against drug-resistant Streptococcus pneumoniae isolate 3243 after 29 passages with Telithromycin measured after 10 antibiotic-free subculture by multi-step resistance selection technique; procedure, shortened: as §1
Streptococcus pneumoniae [12] = assay: Antimicrobial activity against drug-resistant Streptococcus pneumoniae isolate 3243 after 41 passages by multi-step resistance selection technique; procedure, shortened: as §2
Streptococcus pneumoniae [13] = assay: Antimicrobial activity against drug-resistant Streptococcus pneumoniae isolate 3243 by NCCLS M7-A7 method
Streptococcus pneumoniae [14] = assay: Antimicrobial activity against drug-resistant Streptococcus pneumoniae isolate 3676 after 50 passages with moxifloxacin measured after 10 antibiotic-free subculture by multi-step resistance selection technique
Streptococcus pneumoniae [15] = assay: Antimicrobial activity against drug-resistant Streptococcus pneumoniae isolate 3274 after 48 passages with Telithromycin measured after 10 antibiotic-free subculture by multi-step resistance selection technique; procedure, shortened: as §1
Streptococcus pneumoniae [16] = assay: Antimicrobial activity against drug-resistant Streptococcus pneumoniae isolate 3274 after 50 passages by multi-step resistance selection technique
Procedure, shortened: (§3)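 Daily serial passage in subinhibitory drug levels in 1 ml cation-adjusted Mueller-Hinton broth with 5% lysed horse blood; fresh broth for tigecycline. Each day, 10 μl were taken from the tube one to two dilutions below the MIC whose turbidity matched the growth control, and used to set the next MIC. MIC by macrodilution.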

Streptococcus pneumoniae [17] = assay: Antimicrobial activity against drug-resistant Streptococcus pneumoniae isolate 3274 by NCCLS M7-A7 method
Streptococcus pneumoniae [18] = assay: Antimicrobial activity against drug-resistant Streptococcus pneumoniae isolate 2527 after 14 passages with gemifloxacin measured after 10 antibiotic-free subculture by multi-step resistance selection technique; procedure, shortened: as §1
Streptococcus pneumoniae [19] = assay: Antimicrobial activity against drug-resistant Streptococcus pneumoniae isolate 2527 after 20 passages with azithromycin measured after 10 antibiotic-free subculture by multi-step resistance selection technique; procedure, shortened: as §1
Streptococcus pneumoniae [20] = assay: Antimicrobial activity against drug-resistant Streptococcus pneumoniae isolate 2527 by NCCLS M7-A7 method
Streptococcus pneumoniae [21] = assay: Antimicrobial activity against drug-resistant Streptococcus pneumoniae isolate 2527 after 50 passages by multi-step resistance selection technique; procedure, shortened: as §2
Streptococcus pneumoniae [22] = assay: Antimicrobial activity against drug-resistant Streptococcus pneumoniae isolate 3665 by NCCLS M7-A7 method
Streptococcus pneumoniae [23] = assay: Antimicrobial activity against drug-resistant Streptococcus pneumoniae isolate 1077 after 49 passages with clindamycin measured after 10 antibiotic-free subculture by multi-step resistance selection technique
Streptococcus pneumoniae [24] = assay: Antimicrobial activity against drug-resistant Streptococcus pneumoniae isolate 1077 after 29 passages with azithromycin measured after 10 antibiotic-free subculture by multi-step resistance selection technique; procedure, shortened: as §1
Streptococcus pneumoniae [25] = assay: Antimicrobial activity against drug-resistant Streptococcus pneumoniae isolate 1077 after 15 passages with Telithromycin measured after 10 antibiotic-free subculture by multi-step resistance selection technique; procedure, shortened: as §1
Streptococcus pneumoniae [26] = assay: Antimicrobial activity against drug-resistant Streptococcus pneumoniae isolate 1077 after 50 passages by multi-step resistance selection technique; procedure, shortened: as §3
Streptococcus pneumoniae [27] = assay: Antimicrobial activity against drug-resistant Streptococcus pneumoniae isolate 1077 by NCCLS M7-A7 method
Streptococcus pneumoniae [28] = assay: Antimicrobial activity against drug-resistant Streptococcus pneumoniae isolate 1076 after 35 passages with moxifloxacin measured after 10 antibiotic-free subculture by multi-step resistance selection technique; procedure, shortened: as §1
Streptococcus pneumoniae [29] = assay: Antimicrobial activity against drug-resistant Streptococcus pneumoniae isolate 1076 after 14 passages with Telithromycin measured after 10 antibiotic-free subculture by multi-step resistance selection technique; procedure, shortened: as §1
Streptococcus pneumoniae [30] = assay: Antimicrobial activity against drug-resistant Streptococcus pneumoniae isolate 1076 by NCCLS M7-A7 method
Streptococcus pneumoniae [31] = assay: Antimicrobial activity against drug-resistant Streptococcus pneumoniae isolate 3009 after 19 passages with moxifloxacin measured after 10 antibiotic-free subculture by multi-step resistance selection technique; procedure, shortened: as §1
Streptococcus pneumoniae [32] = assay: Antimicrobial activity against drug-resistant Streptococcus pneumoniae isolate 3009 after 18 passages with levofloxacin measured after 10 antibiotic-free subculture by multi-step resistance selection technique; procedure, shortened: as §1
Streptococcus pneumoniae [33] = assay: Antimicrobial activity against drug-resistant Streptococcus pneumoniae isolate 3009 after 21 passages with gemifloxacin measured after 10 antibiotic-free subculture by multi-step resistance selection technique; procedure, shortened: as §1
Streptococcus pneumoniae [34] = assay: Antimicrobial activity against drug-resistant Streptococcus pneumoniae isolate 3009 after 25 passages with clarithromycin measured after 10 antibiotic-free subculture by multi-step resistance selection technique
Streptococcus pneumoniae [35] = assay: Antimicrobial activity against drug-resistant Streptococcus pneumoniae isolate 3009 after 25 passages by multi-step resistance selection technique; procedure, shortened: as §2
Streptococcus pneumoniae [36] = assay: Antimicrobial activity against drug-resistant Streptococcus pneumoniae isolate 3009 by NCCLS M7-A7 method
Streptococcus pneumoniae [37] = assay: Antimicrobial activity against drug-resistant Streptococcus pneumoniae isolate 1635 after 14 passages with clindamycin measured after 10 antibiotic-free subculture by multi-step resistance selection technique
Streptococcus pneumoniae [38] = assay: Antimicrobial activity against drug-resistant Streptococcus pneumoniae isolate 37 by NCCLS M7-A7 method
Streptococcus pneumoniae [39] = assay: Antimicrobial activity against drug-resistant Streptococcus pneumoniae isolate 37 after 14 passages with Telithromycin measured after 10 antibiotic-free subculture by multi-step resistance selection technique
Streptococcus pneumoniae [40] = assay: Antimicrobial activity against drug-resistant Streptococcus pneumoniae isolate 3413 by NCCLS M7-A7 method
Streptococcus pneumoniae [41] = assay: Antimicrobial activity against drug-resistant Streptococcus pneumoniae isolate 3413 after 50 passages by multi-step resistance selection technique; procedure, shortened: as §3
Streptococcus pneumoniae [42] = assay: Antimicrobial activity against drug-resistant Streptococcus pneumoniae isolate 3413 after 30 passages with Telithromycin measured after 10 antibiotic-free subculture by multi-step resistance selection technique; procedure, shortened: as §1
Streptococcus pneumoniae [43] = assay: Antimicrobial activity against drug-resistant Streptococcus pneumoniae isolate 3676 after 44 passages with clarithromycin measured after 10 antibiotic-free subculture by multi-step resistance selection technique
Streptococcus pneumoniae [44] = assay: Antimicrobial activity against drug-resistant Streptococcus pneumoniae isolate 3676 after 14 passages with Telithromycin measured after 10 antibiotic-free subculture by multi-step resistance selection technique
Streptococcus pneumoniae [45] = assay: Antimicrobial activity against drug-resistant Streptococcus pneumoniae isolate 3676 after 44 passages by multi-step resistance selection technique
Procedure, shortened: (§4)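 Daily serial passage in broth at subinhibitory drug levels: 1 ml cation-adjusted Mueller-Hinton broth with 5% lysed horse blood; fresh broth for tigecycline. Each day 10 μl inoculum taken from the tube one to two dilutions below MIC matching growth-control turbidity, used to set next MIC. Continued until ≥8-fold MIC rise, minimum 14, maximum 50 passages; MIC read by macrodilution.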

Streptococcus pneumoniae [46] = assay: Antimicrobial activity against drug-resistant Streptococcus pneumoniae isolate 3676 by NCCLS M7-A7 method
Streptococcus pneumoniae [47] = assay: Antimicrobial activity against drug-resistant Streptococcus pneumoniae isolate 3665 after 38 passages with moxifloxacin measured after 10 antibiotic-free subculture by multi-step resistance selection technique
Streptococcus pneumoniae [48] = assay: Antimicrobial activity against drug-resistant Streptococcus pneumoniae isolate 3665 after 26 passages with clarithromycin measured after 10 antibiotic-free subculture by multi-step resistance selection technique
Streptococcus pneumoniae [49] = assay: Antimicrobial activity against drug-resistant Streptococcus pneumoniae isolate 3665 after 14 passages with Telithromycin measured after 10 antibiotic-free subculture by multi-step resistance selection technique
Streptococcus pneumoniae [50] = assay: Antimicrobial activity against drug-resistant Streptococcus pneumoniae isolate 3665 after 26 passages by multi-step resistance selection technique; procedure, shortened: as §4

CC[C@H]1OC(=O)[C@H](C)[C@@H](O[C@H]2C[C@@](C)(OC)[C@@H](O)[C@H](C)O2)[C@H](C)[C@@H](O[C@@H]2O[C@H](C)C[C@H](N(C)C)[C@H]2O)[C@](C)(OC)C[C@@H](C)C(=O)[C@H](C)[C@@H](O)[C@]1(C)O [CLARITHROMYCIN]
MIC (Streptococcus pneumoniae [1]): > 64 µg/mL | MIC (Streptococcus pneumoniae [2]): > 64 µg/mL | MIC (Streptococcus pneumoniae [3]): > 64 µg/mL | MIC (Streptococcus pneumoniae [4]): > 64 µg/mL | MIC (Streptococcus pneumoniae [5]): > 64 µg/mL | MIC (Streptococcus pneumoniae [6]): > 64 µg/mL | MIC (Streptococcus pneumoniae [7]): 0.5 µg/mL (≈ 0.668 µM) | MIC (Streptococcus pneumoniae [8]): 0.004 µg/mL (≈ 0.00535 µM) | MIC (Streptococcus pneumoniae [9]): 0.25 µg/mL (≈ 0.334 µM) | MIC (Streptococcus pneumoniae [10]): 0.5 µg/mL (≈ 0.668 µM) | MIC (Streptococcus pneumoniae [11]): > 64 µg/mL | MIC (Streptococcus pneumoniae [12]): 0.25 µg/mL (≈ 0.334 µM) | MIC (Streptococcus pneumoniae [13]): 0.016 µg/mL (≈ 0.0214 µM) | MIC (Streptococcus pneumoniae [14]): 4 µg/mL (≈ 5.35 µM) | MIC (Streptococcus pneumoniae [15]): 1 µg/mL (≈ 1.34 µM) | MIC (Streptococcus pneumoniae [16]): 0.03 µg/mL (≈ 0.0401 µM) | MIC (Streptococcus pneumoniae [17]): 0.008 µg/mL (≈ 0.0107 µM) | MIC (Streptococcus pneumoniae [18]): 0.016 µg/mL (≈ 0.0214 µM) | MIC (Streptococcus pneumoniae [19]): 16 µg/mL (≈ 21.4 µM) | MIC (Streptococcus pneumoniae [20]): 0.008 µg/mL (≈ 0.0107 µM) | MIC (Streptococcus pneumoniae [21]): 0.016 µg/mL (≈ 0.0214 µM) | MIC (Streptococcus pneumoniae [22]): 2 µg/mL (≈ 2.67 µM) | MIC (Streptococcus pneumoniae [23]): > 64 µg/mL | MIC (Streptococcus pneumoniae [24]): > 64 µg/mL | MIC (Streptococcus pneumoniae [25]): > 64 µg/mL | MIC (Streptococcus pneumoniae [26]): 0.008 µg/mL (≈ 0.0107 µM) | MIC (Streptococcus pneumoniae [27]): 0.016 µg/mL (≈ 0.0214 µM) | MIC (Streptococcus pneumoniae [28]): > 64 µg/mL | MIC (Streptococcus pneumoniae [29]): > 64 µg/mL | MIC (Streptococcus pneumoniae [30]): > 64 µg/mL | MIC (Streptococcus pneumoniae [31]): 8 µg/mL (≈ 10.7 µM) | MIC (Streptococcus pneumoniae [32]): 8 µg/mL (≈ 10.7 µM) | MIC (Streptococcus pneumoniae [33]): 16 µg/mL (≈ 21.4 µM) | MIC (Streptococcus pneumoniae [34]): 64 µg/mL (≈ 85.6 µM) | MIC (Streptococcus pneumoniae [35]): > 64 µg/mL | MIC (Streptococcus pneumoniae [36]): 16 µg/mL (≈ 21.4 µM) | MIC (Streptococcus pneumoniae [37]): 0.5 µg/mL (≈ 0.668 µM) | MIC (Streptococcus pneumoniae [38]): > 64 µg/mL | MIC (Streptococcus pneumoniae [39]): > 64 µg/mL | MIC (Streptococcus pneumoniae [40]): 8 µg/mL (≈ 10.7 µM) | MIC (Streptococcus pneumoniae [41]): 8 µg/mL (≈ 10.7 µM) | MIC (Streptococcus pneumoniae [42]): 16 µg/mL (≈ 21.4 µM) | MIC (Streptococcus pneumoniae [43]): 16 µg/mL (≈ 21.4 µM) | MIC (Streptococcus pneumoniae [44]): 2 µg/mL (≈ 2.67 µM) | MIC (Streptococcus pneumoniae [45]): 32 µg/mL (≈ 42.8 µM) | MIC (Streptococcus pneumoniae [46]): 4 µg/mL (≈ 5.35 µM) | MIC (Streptococcus pneumoniae [47]): 2 µg/mL (≈ 2.67 µM) | MIC (Streptococcus pneumoniae [48]): 8 µg/mL (≈ 10.7 µM) | MIC (Streptococcus pneumoniae [49]): 2 µg/mL (≈ 2.67 µM) | MIC (Streptococcus pneumoniae [50]): 16 µg/mL (≈ 21.4 µM)

— ChEMBL document CHEMBL1151428, “Capability of 11 antipneumococcal antibiotics to select for resistance by multistep and single-step methodologies” (2007)
